Series [1] concerns the target Programmed cell death protein 1/Programmed cell death 1 ligand 1 (Homo sapiens, UniProt Q9NZQ7). Kind of series: Inhibition of PD1-Tag2/PD-L1-Tag1 (unknown origin) protein-protein interaction preincubated for 15 mins followed by addition of anti-Tag1-Eu3+ and anti-Tag2-XL665 measured after 2.5 hrs by HTRF assay. It counts as protein-complex assay. In a few lines: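 Commercial HTRF kit. Compound incubated with PD-L1-Tag1 and PD1-Tag2 at rt for 15 min, then anti-Tag1-Eu³⁺/anti-Tag2-XL665 conjugate mix added and incubated 2.5 h at rt.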

The target in series [2] is T1, Programmed cell death 1 ligand 1 (Homo sapiens, UniProt Q9NZQ7). Kind of series: Binding affinity to human PD-L1 expressed in CHOK1 cells assessed as inhibition of PD1/PDL1 protein-protein interaction at 500 nM incubated for 30 mins by flow cytometry analysis relative to control. The following applies: CHO-K1. It counts as cell-based. In a few lines:
(§1)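 CHO-K1-hPD-L1 cells, 5 × 10⁵ per tube in PBS with 2% FBS, incubated with hPD-1/Fc (10 μg/mL final) at 4 °C for 30 min. Compound added at 500 nM final and incubated a further 30 min at 4 °C, then stained with APC anti-human IgG Fc. Percentage of hPD-1-bound cells read by flow cytometry. Blocking efficacy calculated against a no-inhibitor positive control and parental CHO-K1 negative control.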
(In flow cytometry, cells or beads pass a laser one at a time.)

The test system of a further series is Raji. Kind of series: Cytotoxicity against human Raji cells assessed as reduction in cell viability at 100 uM incubated for 24 hrs by Cell-titer glo Luminescent assay. It counts as cell-based. In a few lines:
(§2)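 Cells (Raji, RAW 264.7 or donor PBMCs) plated at 1 × 10⁴ per well in medium with 10% FBS. Treated for 24 h at 37 °C, 5% CO₂ with 100, 50, 25, 12.5, 6.25 or 3.125 μM compound, or buffer containing 0.2% DMSO. Viability read by CellTiter-Glo luminescence; killing rate = (1 − RLU compound/RLU control) × 100%; triplicate, mean ± SEM.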

Series [3] concerns the target T1, Programmed cell death 1 ligand 1. Put plainly: Binding affinity to biotinylated human AVI-PD-L1 assessed as dissociation rate constant by biolayer interferometry. On the technique in general: BLI is a label-free optical method that tracks binding on a fibre tip over time.
Series [4] is described as follows: Cytotoxicity against human PBMC cells assessed as reduction in cell viability up to 100 uM incubated for 24 hrs by Cell-titer glo Luminescent assay. It counts as cell-based. In a few lines: as §2
Series [5] addresses T1, Programmed cell death 1 ligand 1. Kind of series: Binding affinity to biotinylated human AVI-PD-L1 by biolayer interferometry. In a few lines: (§3)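 Biotinylated human PD-L1/AVI at 10 μg/mL loaded on streptavidin biosensors for 300 s, then baselined. Association with compound at 20 to 0.3125 nM plus 0 nM for 180 s, then dissociation in buffer for 300 s. Data globally fitted to a 1:1 model to give ka and kdis; apparent affinity taken as their ratio.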

For series [6] the target is unchanged. Put plainly: Inhibition of human PD-L1 cocultured in PBMC cells assessed as inhibition of PD1/PDL1 interaction mediated increase in IFN-gamma secretion at 1 uM incubated for 72 hrs by ELISA relative to control. It counts as cell-based. In a few lines: (§4)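 Healthy-donor PBMCs, 1 × 10⁵ per well in RPMI 1640 with 10% FBS, stimulated with anti-CD3/anti-CD28 (1:1, 0.8 μg/mL final) plus PD-L1/Fc at 10 μg/mL final. Compound added at 0.1 or 1 μM final and cocultured 72 h at 37 °C, 5% CO₂. Supernatant IFN-γ measured by ELISA; quadruplicate, mean ± SEM.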
In general terms: In an ELISA, binding on a coated surface is turned into a signal by an enzyme label.

The target is the same in series [7]. Put plainly: Inhibition of human PD-L1 cocultured in PBMC cells assessed as inhibition of PD1/PDL1 interaction mediated increase in IFN-gamma secretion at 0.1 uM incubated for 72 hrs by ELISA. It counts as cell-based. In a few lines: as §4
Series [8] shares this target. Put plainly: Binding affinity to human PD-L1 expressed in CHOK1 cells assessed as inhibition of PD1/PDL1 protein-protein interaction at 500 nM incubated for 30 mins by flow cytometry analysis. The following applies: CHO-K1. It counts as cell-based. In a few lines: as §1
The target is the same in series [9]. Kind of series: Binding affinity to biotinylated human AVI-PD-L1 assessed as association constant by biolayer interferometry. In a few lines: as §3
A short description of series [10]: Cytotoxicity against human PBMC cells assessed as reduction in cell viability at 6.3 uM incubated for 24 hrs by Cell-titer glo Luminescent assay. It counts as cell-based. In a few lines:
as §2

In another series the test system is RAW264.7. Kind of series: Cytotoxicity against mouse RAW264.7 cells assessed as reduction in cell viability at 3.125 to 100 uM incubated for 24 hrs by Cell-titer glo Luminescent assay. The format is cell-based. The following applies: raw264.7, 24 h, dose 3.125-100 µM. In a few lines: as §2
Series [11] concerns the target T2, Programmed cell death 1 ligand 2 (Homo sapiens) (UniProt Q9BQ51).
T2 sequence (whole entry): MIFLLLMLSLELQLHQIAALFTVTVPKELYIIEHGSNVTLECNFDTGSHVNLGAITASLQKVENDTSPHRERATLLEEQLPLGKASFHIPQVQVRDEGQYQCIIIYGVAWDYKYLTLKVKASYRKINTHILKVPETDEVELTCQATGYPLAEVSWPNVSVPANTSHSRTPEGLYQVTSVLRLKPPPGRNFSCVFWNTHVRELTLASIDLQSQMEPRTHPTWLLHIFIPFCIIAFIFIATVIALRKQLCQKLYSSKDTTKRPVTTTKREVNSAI
Put plainly: Binding affinity to human Fc-tagged PDL2 at 500 nM measured after 600 sec by biolayer interferometry.

The target of series [12] is T1, Programmed cell death 1 ligand 1. Put plainly: Binding affinity to human Fc-tagged PDL1 at 500 nM measured after 600 sec by biolayer interferometry.
For series [13], the target named is Programmed cell death protein 1 (Homo sapiens) (UniProt Q15116). Put plainly: Binding affinity to human Fc-tagged PD1 at 500 nM measured after 600 sec by biolayer interferometry.
Sequence of Programmed cell death protein 1 (Homo sapiens) (Q15116 whole entry): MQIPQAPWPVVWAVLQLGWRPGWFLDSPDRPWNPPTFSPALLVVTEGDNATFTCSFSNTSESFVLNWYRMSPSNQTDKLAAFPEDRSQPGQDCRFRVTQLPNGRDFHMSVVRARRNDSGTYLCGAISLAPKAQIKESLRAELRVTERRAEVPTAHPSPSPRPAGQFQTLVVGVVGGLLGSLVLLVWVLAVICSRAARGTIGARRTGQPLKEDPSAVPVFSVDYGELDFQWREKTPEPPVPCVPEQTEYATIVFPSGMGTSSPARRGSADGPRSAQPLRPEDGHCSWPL
Series [14] deals with T1, Programmed cell death 1 ligand 1. Kind of series: Inhibition of human PD-L1 cocultured in PBMC cells assessed as inhibition of PD1/PDL1 interaction mediated increase in IFN-gamma secretion at 1 uM incubated for 72 hrs by ELISA. The format is cell-based. In a few lines:
as §4

The target of series [15] is CD27 antigen (Homo sapiens) (UniProt P26842). Put plainly: Binding affinity to human Fc-tagged CD27 at 500 nM measured after 600 sec by biolayer interferometry.
Sequence of CD27 antigen (Homo sapiens) (P26842 whole entry): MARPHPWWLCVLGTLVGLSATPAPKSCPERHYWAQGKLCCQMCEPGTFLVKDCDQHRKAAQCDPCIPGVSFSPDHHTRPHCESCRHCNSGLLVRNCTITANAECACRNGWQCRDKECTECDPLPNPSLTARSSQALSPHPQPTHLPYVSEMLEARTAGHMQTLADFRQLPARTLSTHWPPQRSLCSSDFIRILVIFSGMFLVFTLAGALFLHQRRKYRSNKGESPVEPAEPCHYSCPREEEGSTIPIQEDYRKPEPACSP
The target in series [16] is T3, Lymphocyte activation gene 3 protein (Homo sapiens) (UniProt P18627).
T3 sequence (whole entry): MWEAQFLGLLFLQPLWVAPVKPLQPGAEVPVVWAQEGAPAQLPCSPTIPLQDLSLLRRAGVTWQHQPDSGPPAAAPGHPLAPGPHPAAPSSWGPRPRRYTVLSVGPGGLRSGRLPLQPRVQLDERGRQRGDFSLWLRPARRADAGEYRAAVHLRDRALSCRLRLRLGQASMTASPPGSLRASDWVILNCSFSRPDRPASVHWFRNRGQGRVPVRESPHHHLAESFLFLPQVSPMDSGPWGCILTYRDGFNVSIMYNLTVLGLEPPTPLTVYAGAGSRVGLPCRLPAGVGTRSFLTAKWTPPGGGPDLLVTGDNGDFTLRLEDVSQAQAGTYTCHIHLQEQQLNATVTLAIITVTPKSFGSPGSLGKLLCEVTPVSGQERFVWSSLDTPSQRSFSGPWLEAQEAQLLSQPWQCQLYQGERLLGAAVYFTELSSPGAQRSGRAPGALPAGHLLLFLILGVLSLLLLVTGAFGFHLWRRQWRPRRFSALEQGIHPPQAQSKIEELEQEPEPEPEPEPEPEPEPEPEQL
Put plainly: Binding affinity to human Fc-tagged LAG3 at 500 nM measured after 600 sec by biolayer interferometry.

Series [17] has as its target Hepatitis A virus cellular receptor 2 (Homo sapiens) (UniProt Q8TDQ0). Put plainly: Binding affinity to human Fc-tagged TIM3 at 500 nM measured after 600 sec by biolayer interferometry.
The target of series [18] is Leukocyte surface antigen CD47 (Homo sapiens) (UniProt Q08722). Put plainly: Binding affinity to human Fc-tagged CD47 at 500 nM measured after 600 sec by biolayer interferometry.
Sequence of Leukocyte surface antigen CD47 (Homo sapiens) (Q08722 whole entry): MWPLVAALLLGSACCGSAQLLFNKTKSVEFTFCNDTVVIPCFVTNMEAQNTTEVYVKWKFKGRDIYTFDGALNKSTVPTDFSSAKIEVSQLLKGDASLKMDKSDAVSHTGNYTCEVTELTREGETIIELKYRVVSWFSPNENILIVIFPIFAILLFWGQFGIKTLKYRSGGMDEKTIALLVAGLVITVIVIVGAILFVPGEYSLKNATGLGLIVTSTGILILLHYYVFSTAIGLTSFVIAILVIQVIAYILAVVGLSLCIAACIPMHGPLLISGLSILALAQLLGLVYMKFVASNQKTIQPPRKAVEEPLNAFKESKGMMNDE

Active and inactive are the calls of the source. The calls are words filed in the database; no cut-off is given here. Bounds are passed on as bounds.

T1 sequence (Q9NZQ7 whole entry): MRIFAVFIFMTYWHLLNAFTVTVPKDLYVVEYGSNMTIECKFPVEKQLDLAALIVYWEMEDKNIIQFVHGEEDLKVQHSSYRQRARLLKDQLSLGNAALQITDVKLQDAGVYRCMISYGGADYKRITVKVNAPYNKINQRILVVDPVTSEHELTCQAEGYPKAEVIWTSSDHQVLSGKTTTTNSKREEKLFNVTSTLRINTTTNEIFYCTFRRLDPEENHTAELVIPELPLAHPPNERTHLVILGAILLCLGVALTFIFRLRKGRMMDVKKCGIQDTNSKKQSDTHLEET
Sequence of Programmed cell death protein 1/Programmed cell death 1 ligand 1 (Q15116 whole entry): as the sequence (Q15116 whole entry) above
Sequence of Programmed cell death protein 1/Programmed cell death 1 ligand 1 (Q9NZQ7 whole entry): as the sequence (Q9NZQ7 whole entry) above
Sequence of Hepatitis A virus cellular receptor 2 (Homo sapiens) (Q8TDQ0 whole entry): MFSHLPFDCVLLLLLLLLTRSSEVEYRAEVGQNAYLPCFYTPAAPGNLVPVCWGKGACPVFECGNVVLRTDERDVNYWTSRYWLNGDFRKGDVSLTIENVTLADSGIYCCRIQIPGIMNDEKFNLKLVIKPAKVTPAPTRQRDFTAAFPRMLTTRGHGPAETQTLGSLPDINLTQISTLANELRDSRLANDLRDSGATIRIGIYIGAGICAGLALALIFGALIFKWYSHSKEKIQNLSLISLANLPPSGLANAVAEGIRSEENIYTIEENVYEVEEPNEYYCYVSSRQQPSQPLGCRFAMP

In the case of `Cc1cc(NCc2cccc(-c3ccccc3)c2C)cc(OCc2cccc(C#N)c2)c1CN[C@H](CO)C(=O)O`, inhibition in series [1] was half-maximal at 363 nM (IC50).

Take `Cc1cc(NCc2cccc(-c3ccccc3)c2C)cc(OCc2cncc(C#N)c2)c1CN[C@H](CO)C(=O)O`: 436 nM corresponded to half-maximal inhibition in series [1] (IC50).

Consider `Cc1c(CN(C)c2ccc(CN[C@H](CO)C(=O)O)c(OCc3cccc(C#N)c3)c2)cccc1-c1ccccc1`, for which the half-inhibitory concentration (IC50) – broadly, the concentration needed to halve the response being measured – in [1] is above 100000 nM.

Compound `N#Cc1cccc(COc2cc(NCc3cccc(-c4ccccc4)c3Br)ccc2CN[C@H](CO)C(=O)O)c1` showed an IC50 in series [1] of 637 nM.

As for `Cc1cc(CN2C[C@@H](O)CC2=O)c(OCc2cncc(C#N)c2)cc1NCc1cccc(-c2ccccc2)c1C`, in series [1], the midpoint of inhibition, the IC50, lay at 1330 nM.

Consider `Cc1cc(CN[C@H](CO)C(=O)O)c(OCc2cncc(C#N)c2)cc1NCc1cccc(-c2ccc3c(c2)OCCO3)c1C`, for which the IC50 in series [1] was found to be 44 nM.

In series [1], `Cc1c(CNc2cc(OCc3cncc(C#N)c3)c(CN[C@H](CO)C(=O)O)cc2Cl)cccc1-c1ccc2c(c1)OCCO2` returned a concentration for half-maximal inhibition (IC50) of 131 nM.

`Cc1c(CNc2cc(OCc3cncc(C#N)c3)c(CN[C@H](CO)C(=O)O)cc2Cl)cccc1-c1ccccc1`: in series [1], it took 26 nM to reach half-maximal inhibition (IC50).

Compound `Cc1cc(CN[C@@H](CO)C(=O)O)c(OCc2cncc(C#N)c2)cc1NCc1cccc(-c2ccccc2)c1C` returned an IC50 in series [1] of 23 nM.

In the case of `Cc1cc(CN[C@H](CO)C(=O)O)c(OCc2ccccc2)cc1NCc1cccc(-c2ccccc2)c1C`, the IC50 in [1] was 2580 nM.

With `Cc1c(CNc2ccc(CN[C@H](CO)C(=O)O)c(OCc3cncc(C#N)c3)c2)cccc1-c1ccccc1`, the Efficacy in [2] came to 95.9%. Also, the Activity entry (in the series with Raji; in series [4]; in series [10]; in the series with RAW264.7) was “Non-Toxic” in each case. In addition, the koff in series [3] is 2.51 10^-4/s. For the same compound, the Dissociation constant (KD) in series [5] was 2.96 10^-10M. For the same compound, the inhibition (commonly the change of the read-out against control, counted positive when it falls) in series [6] was found to be 42.5%. In series [7], the inhibition entry is “inactive”. Moreover, the outcome in [8] was Active. Also, the association rate constant (kon) in series [9] is 8.49 10^5/M/s.

In the case of `Cc1c(CNc2ccc(CN[C@H](CO)C(=O)O)c(OCc3cccc(C#N)c3)c2)cccc1-c1ccccc1`, the result in [11], in series [13], in series [15], in series [16], in series [17] and in [18] was inactive. Moreover, the Efficacy in [2] was determined as 96.1%. Moreover, the Activity entry (with Raji; in [4]; in series [10]; in the series on RAW264.7) was “Non-Toxic” each time. Also, the result in series [12] and in series [8] was Active. Besides, the koff in series [3] is 1.18 10^-3/s. Further, the inhibition result in [14] and in [7] was “inactive” throughout. For the same compound, the Dissociation constant (KD) in series [5] is 1.81 10^-9M. Besides, the association rate constant (kon) in [9] was 6.51 10^5/M/s.

Consider `COc1cc(NCc2cccc(-c3ccccc3)c2C)c(C)cc1CN[C@H](CO)C(=O)O`, for which, in series [1], the IC50 stood at 253 nM. This counts as sub-micromolar.

Regarding `N#Cc1cncc(COc2cc(NCc3cccc(-c4ccccc4)c3Br)ccc2CN[C@H](CO)C(=O)O)c1`, in series [1], the IC50 was determined as 206 nM.

Consider `Cc1cc(CN[C@H](CCO)C(=O)O)c(OCc2cncc(C#N)c2)cc1NCc1cccc(-c2ccccc2)c1C`, for which half-maximal inhibition in series [1] (IC50) was put at 36 nM.

`Cc1cc(CN[C@H](CO)C(=O)O)c(OCc2cncc(C#N)c2)cc1NCc1cccc(-c2ccccc2)c1Br` returned an IC50 in [1] of 31 nM.

Take `COc1cc(NCc2cccc(-c3ccccc3)c2C)c(Cl)cc1CN[C@H](CO)C(=O)O`: the Efficacy in series [2] came to 98.6%. The koff in series [3] was 6.64 10^-4/s. Also, the Activity result (in series [4]; in series [10]; in the series with RAW264.7) was “Non-Toxic” each time. For the same compound, in series [5], the Dissociation constant (KD) was 5.15 10^-10M. In [6], the inhibition came out at 40.9%. In series [7], the inhibition result is “inactive”. Besides, the outcome in series [8] was Active. Moreover, the association rate constant (kon) in series [9] is 1.29 10^6/M/s.

The values above are taken from ChEMBL document CHEMBL4673285, “Design, Synthesis, and Biological Evaluation of Linear Aliphatic Amine-Linked Triaryl Derivatives as Potent Small-Molecule Inhibitors of the Programmed Cell Death-1/Programmed Cell Death-Ligand 1 Interaction with Promising Antitumor Effects In Vivo” (J Med Chem, 2020).
